The values that follow come from ChEMBL document CHEMBL4813976, “Rational drug design of benzothiazole-based derivatives as potent signal transducer and activator of transcription 3 (STAT3) signaling pathway inhibitors” (Eur J Med Chem, 2021).

The test system of one assay is HEL. Description: Antiproliferative activity against human HEL cells harboring JAK2 V617F mutant assessed as inhibition of cell growth incubated for 72 hrs by MTT assay. It is filed as functional, cell-based. Summed up:
(§1)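 MTT proliferation assay; MDA-MB-468 grown in DMEM/F-12 and HEL in high-glucose DMEM, each with 10% FBS and penicillin/streptomycin, at 37 °C under 5% CO₂. IC50 given as mean ± SD of at least three independent experiments.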

The next assay concerns MDA-MB-468. Description: Antiproliferative activity against human MDA-MB-468 cells overexpressing STAT3 assessed as inhibition of cell growth incubated for 72 hrs by MTT assay. Type of assay: functional, cell-based. The following applies: MDA-MB-468, 72 h. A digest of the protocol: as §1
A general note: Formazan colour is commonly taken as a measure of viable cells.

For assay [1], the target named is T1, Signal transducer and activator of transcription 3 (Homo sapiens, UniProt P40763). The assay is described as follows: Inhibition of IL-6 induced STAT3 transcriptional activity in human HepG2 cells incubated for 1 hr followed by stimulation with IL-6 for 5.5 hrs by luciferase reporter gene assay. Type of assay: cell-based. Summed up:
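STAT3-dependent luciferase reporter assay in HepG2 cells with IL-6 stimulation; IC50 given as mean ± SD of at least three independent experiments.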
(A reporter such as luciferase makes a cellular process visible.)

The next assay relates to MDA-MB-453. Description: Antiproliferative activity against human MDA-MB-453 cells expressing low levels of STAT3 assessed as inhibition of cell growth incubated for 72 hrs by MTT assay. Type of assay: functional, cell-based. The settings on record: MDA-MB-453, 72 h. A digest of the protocol: (§2)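 MTT proliferation assay on MCF-7 and MDA-MB-453 cells; IC50 given as mean ± SD of at least two independent experiments.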

Another assay deals with MCF7. The assay is described as follows: Antiproliferative activity against human MCF7 cells expressing low levels of STAT3 assessed as inhibition of cell growth incubated for 72 hrs by MTT assay. Type of assay: functional, cell-based. The following applies: MCF7, 72 h. A digest of the protocol:
as §2

Assay [2] addresses T1, Signal transducer and activator of transcription 3. Description: Displacement of 5'-FAM-GpYLPQTV-NH2 from His-tagged STAT3-SH2 domain (127 to 722 residues) (unknown origin) assessed as binding rate at 50 uM […] by fluorescence polarization assay. The settings on record: time 90.0 min.
For assay [3] the target is unchanged. Description: Displacement of 5'-FAM-GpYLPQTV-NH2 from His-tagged STAT3-SH2 domain (127 to 722 residues) (unknown origin) assessed as binding rate at 20 uM […] by fluorescence polarization assay. The settings on record: time 90.0 min.
Assay [4] shares this target. Description: Displacement of 5'-FAM-GpYLPQTV-NH2 from His-tagged STAT3-SH2 domain (127 to 722 residues) (unknown origin) assessed as binding rate at 100 uM […] by fluorescence polarization assay. The settings on record: time 90.0 min.
Assay [5] shares this target. Description: Binding affinity to His-tagged STAT3-SH2 domain (127 to 722 residues) (unknown origin) by surface plasmon resonance analysis. Summed up:
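SPR on a Biacore T200 with STAT3 SH2 domain. Analytes were run as concentration series, and KD was taken as the equilibrium constant.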
A general note: SPR reads the build-up and loss of mass on a sensor chip optically.

SMILES strings stand for the structures.

T1 sequence (P40763 whole entry): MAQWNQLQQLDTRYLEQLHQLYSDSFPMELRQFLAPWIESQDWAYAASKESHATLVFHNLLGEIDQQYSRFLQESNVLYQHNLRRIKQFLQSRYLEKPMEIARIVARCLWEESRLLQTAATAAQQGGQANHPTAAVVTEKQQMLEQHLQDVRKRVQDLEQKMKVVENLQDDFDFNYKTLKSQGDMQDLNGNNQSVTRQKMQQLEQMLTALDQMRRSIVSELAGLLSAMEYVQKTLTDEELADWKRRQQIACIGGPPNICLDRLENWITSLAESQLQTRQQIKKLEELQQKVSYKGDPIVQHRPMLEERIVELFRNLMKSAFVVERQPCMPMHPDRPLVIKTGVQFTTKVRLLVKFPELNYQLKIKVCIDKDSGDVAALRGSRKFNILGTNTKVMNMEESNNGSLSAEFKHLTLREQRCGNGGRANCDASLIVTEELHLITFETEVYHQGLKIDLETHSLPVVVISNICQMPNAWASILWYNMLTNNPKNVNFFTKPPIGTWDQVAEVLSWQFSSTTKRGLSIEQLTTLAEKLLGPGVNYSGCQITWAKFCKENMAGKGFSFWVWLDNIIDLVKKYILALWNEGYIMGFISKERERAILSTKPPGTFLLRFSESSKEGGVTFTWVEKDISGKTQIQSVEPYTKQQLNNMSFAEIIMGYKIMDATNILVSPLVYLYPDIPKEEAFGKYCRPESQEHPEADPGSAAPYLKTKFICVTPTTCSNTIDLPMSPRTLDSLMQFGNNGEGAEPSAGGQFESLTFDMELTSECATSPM

On to `COc1ccc([C@H](C)NC(=O)CSc2nc3ccc(NC(=O)c4ccc(OC)c(C)c4OC)cc3s2)cc1`, for which the concentration for half-maximal inhibition (IC50) in the assay on HEL stood at 1340 nM; in the assay on MDA-MB-468, 2050 nM; in assay [1] it was 120 nM.
Turning to `CCCC(C)Oc1ccc(C(=O)Nc2ccc3nc(SCC(=O)N[C@@H](C)c4ccccc4)sc3c2)cc1C(F)(F)F` (stereo partly drawn), the IC50 in [1] was over 10000 nM.
Still for that read-out and setting: the value for `CCCC(C)Oc1ccc(C(=O)Nc2ccc3nc(SCC(=O)N[C@@H](C)c4ccccc4)sc3c2)cc1F` (stereo partly drawn) was over 10000 nM.
Turning to `CCCC(C)Oc1ccc(C(=O)Nc2ccc3nc(SCC(=O)N[C@@H](C)c4ccccc4)sc3c2)cc1` (stereo partly drawn), the values for the IC50 (in the assay with HEL; in the assay on MDA-MB-468; in assay [1] (hepg2)) were over 10000 nM, 2210 nM and 1600 nM, respectively.
Take `COc1ccc([C@H](C)NC(=O)CSc2nc3ccc(NC(=O)c4ccc(OC(C)C)c(C)c4OC)cc3s2)cc1`: the figures for the IC50 (with HEL; in the assay on MDA-MB-468; in assay [1]) were 1290 nM, 1810 nM and 220 nM, respectively.
In [1], `CCCC(C)Oc1ccc(C(=O)Nc2ccc3nc(SCC(=O)N[C@@H](C)c4ccccc4)sc3c2)c(F)c1` (stereo partly drawn) showed a concentration for half-maximal inhibition (IC50) of over 10000 nM.
Same read-out and setting: for `CCCc1cc(C(=O)Nc2ccc3nc(SCC(=O)N[C@@H](C)c4ccccc4)sc3c2)ccc1OC(C)CCC` (stereo partly drawn) the value was over 10000 nM.
Consider `CCCC(C)Oc1ccc(C(=O)Nc2ccc3nc(SCC(=O)N[C@@H](C)c4ccccc4)sc3c2)cc1C` (stereo partly drawn), for which the IC50 is over 10000 nM in the assay with HEL, 730 nM in the assay on MDA-MB-468 and 950 nM in assay [1].
Consider `CCCC(C)Oc1ccc(C(=O)Nc2ccc3nc(SCC(=O)N[C@@H](C)c4ccccc4)sc3c2)c(OC)c1` (stereo partly drawn), for which, in assay [1], the IC50 came to 2200 nM.
Take `COc1ccc([C@H](C)NC(=O)CSc2nc3ccc(NC(=O)c4ccc(OCCN5CCOCC5)c(C)c4OC)cc3s2)cc1`: the IC50 in the assay on HEL turned out to be 3380 nM; with MDA-MB-468, 1770 nM; in assay [1], 240 nM.
`COCCOc1ccc(C(=O)Nc2ccc3nc(SCC(=O)N[C@@H](C)c4ccc(OC)cc4)sc3c2)c(OC)c1C`: the figures for the IC50 (in the assay with HEL; in the assay on MDA-MB-468; in assay [1]) were 1440 nM, 1160 nM and 260 nM, respectively.
In [1], `CCCC(C)Oc1ccc(C(=O)Nc2ccc3nc(SCC(=O)N[C@@H](C)c4ccccc4)sc3c2)c(F)c1F` (stereo partly drawn) displayed an IC50 of over 10000 nM.
As for `COc1ccc([C@H](C)NC(=O)CSc2nc3ccc(NC(=O)c4ccc(OCC(C)C)c(C)c4OC)cc3s2)cc1`, the IC50 amounted to 2050 nM with HEL, 2020 nM with MDA-MB-468 and 200 nM in assay [1].
The corresponding values for `COc1ccc([C@H](C)NC(=O)CSc2nc3ccc(NC(=O)c4ccc(OCCN(C)C)c(C)c4OC)cc3s2)cc1` are 4980 nM, 6570 nM and 520 nM.
Consider `COc1ccc([C@H](C)NC(=O)COc2nc3ccc(NC(=O)c4ccc(OC)c(C)c4OC)cc3s2)cc1`, for which, in [1], the IC50 is 8860 nM.
Regarding `CCCC(C)Oc1ccc(C(=O)Nc2ccc3nc(SCC(=O)N[C@@H](C)c4ccccc4)sc3c2)cc1Cl` (stereo partly drawn), the IC50 in assay [1] was over 10000 nM.
Take `CCCC(C)Oc1ccc(C(=O)Nc2ccc3nc(SCC(=O)N[C@@H](C)c4ccc(O)cc4)sc3c2)c(OC)c1C` (stereo partly drawn): the IC50 in the assay on HEL is 680 nM; with MDA-MB-468, 700 nM; in assay [1], 200 nM.
Consider `CCC[C@H](C)Oc1ccc(C(=O)Nc2ccc3nc(SCC(=O)N[C@@H](C)c4ccccc4)sc3c2)cc1C`, for which it took 1200 nM to reach half-maximal inhibition in assay [1] (IC50).
As for `N#CC[C@H](C1CCCC1)n1cc(-c2ncnc3[nH]ccc23)cn1` [RUXOLITINIB], the figures for the IC50 in the assay with HEL and in the assay with MDA-MB-468 were 1400 nM and over 20000 nM, respectively.
With `CCCC(C)Oc1ccc(C(=O)Nc2ccc3nc(SCC(=O)N[C@@H](C)c4ccccc4O)sc3c2)c(OC)c1C` (stereo partly drawn), the figures for the IC50 (in the assay with HEL; in the assay on MDA-MB-468; in assay [1]) were 970 nM, 590 nM and 170 nM, respectively.
In the case of `CCCC(C)Oc1ccc(C(=O)Nc2ccc3nc(SCC(=O)N[C@@H](C)c4ccccc4)sc3c2)c(Cl)c1` (stereo partly drawn), the midpoint of inhibition in assay [1], the IC50, lay at 1340 nM.
Consider `COc1ccc([C@H](C)NC(=O)CSc2nc3ccc(NC(=O)c4ccc(OCCN5CCCC5)c(C)c4OC)cc3s2)cc1`, for which the values for the IC50 (with HEL; in the assay on MDA-MB-468; in assay [1]) were 10400 nM, 3360 nM and 1030 nM, respectively.
Regarding `COc1ccc([C@H](C)NC(=O)CNc2nc3ccc(NC(=O)c4ccc(OC)c(C)c4OC)cc3s2)cc1`, the IC50 in assay [1] worked out at 1490 nM.
Still for that read-out and setting: for `CCCC(C)Oc1ccc(C(=O)Nc2ccc3nc(SCC(=O)N[C@@H](C)c4ccccc4)sc3c2)cc1Br` (stereo partly drawn) the value was 2150 nM; for `CCCC(C)Oc1ccc(C(=O)Nc2ccc3nc(SCC(=O)N[C@@H](C)c4ccccc4)sc3c2)cc1OC` (stereo partly drawn), 1420 nM.
In assay [1], `CCCC(C)Oc1ccc(C(=O)Nc2ccc3nc(SCC(=O)N[C@@H](C)c4ccccc4)sc3c2)c(C)c1` (stereo partly drawn) displayed an IC50 of 2720 nM.
As for `CCCC(C)Oc1ccc(C(=O)Nc2ccc3nc(SCC(=O)N[C@@H](C)c4cccc(OC)c4)sc3c2)c(OC)c1C` (stereo partly drawn), the IC50 turned out to be 870 nM with HEL, 500 nM in the assay with MDA-MB-468 and 270 nM in assay [1].
With `CCCC(C)Oc1ccc(C(=O)Nc2ccc3nc(SCC(=O)N[C@@H](C)c4ccccc4)sc3c2)cc1CC` (stereo partly drawn), in assay [1], the IC50 was over 10000 nM.
On to `CCCC(C)Oc1ccc(C(=O)Nc2ccc3nc(SCC(=O)N[C@@H](C)c4ccccc4)sc3c2)c(C)c1C` (stereo partly drawn), for which the IC50 in the assay on HEL came out at 930 nM; with MDA-MB-468, 810 nM; in assay [1] it was 460 nM.
For the molecule `CCC[C@@H](C)Oc1ccc(C(=O)Nc2ccc3nc(SCC(=O)N[C@@H](C)c4ccccc4)sc3c2)cc1C`, in assay [1], the IC50 is 900 nM.
Take `CCCC(C)Oc1ccc(C(=O)Nc2ccc3nc(SCC(=O)N[C@@H](C)c4cccc(O)c4)sc3c2)c(OC)c1C` (stereo partly drawn): the results for the IC50 (in the assay on HEL; in the assay on MDA-MB-468; in assay [1]) were 620 nM, 2240 nM and 150 nM, respectively.
As to `NS(=O)(=O)c1cccc2c1C(=O)c1cccc(O)c1C2=O`, the IC50 with HEL worked out at 1460 nM; in the assay with MDA-MB-468 it was 730 nM; in assay [1], 98 nM.
Regarding `O=[N+]([O-])c1ccc2c(c1)S(=O)(=O)C=C2`, the IC50 in the assay on MDA-MB-453 came to 4400 nM; with MCF7 it was 1700 nM; in the assay with HEL, 1590 nM. Moreover, the Activity amounted to 71.1% in [2], 62.3% in assay [3] and 95% in [4]. Further, the affinity in assay [5], expressed as Kd, was 1530 nM.
`CCCC(C)Oc1ccc(C(=O)Nc2ccc3nc(SCC(=O)N[C@@H](C)c4ccccc4)sc3c2)cc1C#N` (stereo partly drawn) showed a concentration for half-maximal inhibition (IC50) in assay [1] of over 10000 nM.
With `Cc1cc(Nc2nc(N[C@@H](C)c3ncc(F)cn3)ncc2Cl)[nH]n1` [AZD-1480], the IC50 was 730 nM with HEL and 5870 nM with MDA-MB-468.

As a reminder, the IC50 is the concentration at which inhibition is half-maximal. One may read the Kd as the concentration at which binding is half-saturated. The low end stands for higher affinity, the high end for lower affinity.
